Measured values taken from ChEMBL document CHEMBL3627646, “Synthesis and biological activity of amino acid derivatives of avarone and its model compound” (Bioorg Med Chem, 2015).
In brackets after ≈: the same amount, converted by molar mass. Activity calls are given as the source filed them. The calls are words filed in the database; no cut-off is given here.

Assays:
HeLa = test: Cytotoxicity against human HeLa cells assessed as cell survival after 72 hrs by MTT assay; assay type: functional, cell-based
Procedure, shortened: (§1)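 Cells seeded (HeLa 2000, MDA-MB-453 3000, others 5000 per well), treated 24 h later (K562 after 2 h). Five double-diluted final concentrations, 200–12.5 μM, from 10 mM DMSO stocks, in RPMI-1640 with 10% FBS, pH 7.2, 72 h. MTT 4 h at 37 °C, SDS added, A570 read next day. Survival relative to medium control; IC50 from survival curves; triplicate; cisplatin positive control.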

A549 = test: Cytotoxicity against human A549 cells assessed as cell survival after 72 hrs by MTT assay; assay type: functional, cell-based; conditions: A549, 72 h; procedure, shortened: as §1
[1] = Cytotoxicity against human Fem-X cells assessed as cell survival after 72 hrs by MTT assay; assay type: functional, cell-based; procedure, shortened: as §1
K562 = test: Cytotoxicity against human K562 cells assessed as cell survival after 72 hrs by MTT assay; assay type: functional, cell-based; conditions: K562, 72 h; procedure, shortened: as §1
MDA-MB-453 = test: Cytotoxicity against human MDA-MB-453 cells assessed as cell survival after 72 hrs by MTT assay; assay type: functional, cell-based; conditions: MDA-MB-453, 72 h; procedure, shortened: as §1
MRC5 = test: Cytotoxicity against human MRC5 cells assessed as cell survival after 72 hrs by MTT assay; assay type: cell-based; conditions: MRC5, 72 h; procedure, shortened: as §1
Staphylococcus aureus = test: Antibacterial activity against Staphylococcus aureus ATCC 6538 after 24 hrs by microbroth double dilution method; assay type: functional; conditions: ATCC 6538, 24 h
Procedure, shortened: (§2)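 Microbroth double dilution in Mueller Hinton broth; compound stock 10 mg/mL in DMSO serially halved across rows. Wells inoculated with 10 μL culture at 10^6 cells/mL, incubated 37 °C for 24 h. Amikacin row as positive control, DMSO row as negative control. MIC taken as lowest concentration inhibiting bacterial growth.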

Kocuria rhizophila = test: Antibacterial activity against Kocuria rhizophila ATCC 9341 after 24 hrs by microbroth double dilution method; assay type: functional; conditions: ATCC 9341, 24 h; procedure, shortened: as §2
Bacillus subtilis = test: Antibacterial activity against Bacillus subtilis ATCC 6633 after 24 hrs by microbroth double dilution method; assay type: functional; conditions: ATCC 6633, 24 h; procedure, shortened: as §2
Micrococcus luteus = test: Antibacterial activity against Micrococcus luteus ATCC 4698 after 24 hrs by microbroth double dilution method; assay type: functional; conditions: ATCC 4698, 24 h; procedure, shortened: as §2
Micrococcus flavus = test: Antibacterial activity against Micrococcus flavus ATCC 10240 after 24 hrs by microbroth double dilution method; assay type: functional; conditions: ATCC 10240, 24 h; procedure, shortened: as §2
Clostridium sporogenes = test: Antibacterial activity against Clostridium sporogenes ATCC 19404 after 24 hrs by microbroth double dilution method; assay type: functional; conditions: ATCC 19404, 24 h; procedure, shortened: as §2
Escherichia coli = test: Antibacterial activity against Escherichia coli ATCC 25922 after 24 hrs by microbroth double dilution method; assay type: functional; conditions: ATCC 25922, 24 h; procedure, shortened: as §2
Proteus hauseri = test: Antibacterial activity against Proteus hauseri ATCC 13315 after 24 hrs by microbroth double dilution method; assay type: functional; conditions: ATCC 13315, 24 h; procedure, shortened: as §2
Salmonella enterica = test: Antibacterial activity against Salmonella enterica ATCC 13076 after 24 hrs by microbroth double dilution method; assay type: functional; conditions: ATCC 13076, 24 h; procedure, shortened: as §2
Pseudomonas aeruginosa = test: Antibacterial activity against Pseudomonas aeruginosa ATCC 9027 after 24 hrs by microbroth double dilution method; assay type: functional; conditions: ATCC 9027, 24 h; procedure, shortened: as §2
Candida albicans = test: Antifungal activity against Candida albicans ATCC 10231 after 24 hrs by microbroth double dilution method; assay type: functional
Saccharomyces cerevisiae = test: Antifungal activity against Saccharomyces cerevisiae ATCC 9763 after 24 hrs by microbroth double dilution method; assay type: functional
Aspergillus brasiliensis = test: Antifungal activity against Aspergillus brasiliensis ATCC 16404 after 24 hrs by microbroth double dilution method; assay type: functional
Artemia salina = test: Cytotoxicity in Brine shrimp assessed as nauplii mortality after 24 hrs; assay type: organism-based; conditions: in vivo
Procedure, shortened: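 Artemia salina eggs hatched in aerated tap water with dried yeast at 18–20 °C under illumination for 48 h, and freshly hatched nauplii were used. Compounds in DMSO (0.01–1 mg) were added to 950 µL artificial seawater containing 10–20 nauplii, with 5% final DMSO. After 24 h under illumination at room temperature, dead and surviving nauplii were counted and statistically analysed.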

Compound	IC50 (HeLa)	IC50 (A549)	IC50 [1]	IC50 (K562)	IC50 (MDA-MB-453)	IC50 (MRC5)	MIC (Staphylococcus aureus)	MIC (Kocuria rhizophila)	MIC (Bacillus subtilis)	MIC (Micrococcus luteus)	MIC (Micrococcus flavus)	MIC (Clostridium sporogenes)	MIC (Escherichia coli)	MIC (Proteus hauseri)	MIC (Salmonella enterica)	MIC (Pseudomonas aeruginosa)	MIC (Candida albicans; ATCC 10231, 24 h)	MIC (Saccharomyces cerevisiae; ATCC 9763, 24 h)	MIC (Aspergillus brasiliensis; ATCC 16404, 24 h)	LC50 (Artemia salina)	also measured
CC1=CCC[C@H]2[C@](C)(CC3=CC(=O)C(N4CCC[C@H]4C(=O)O)=CC3=O)[C@@H](C)CC[C@]12C	36.2 µM	49.2 µM	39.6 µM	35.4 µM	60.6 µM	96 µM	91.5 µM (≈ 39 µg/mL)	735 µM (≈ 313 µg/mL)	183 µM (≈ 77.9 µg/mL)	91.5 µM (≈ 39 µg/mL)	183 µM (≈ 77.9 µg/mL)	369 µM (≈ 157 µg/mL)	91.5 µM (≈ 39 µg/mL)	183 µM (≈ 77.9 µg/mL)	183 µM (≈ 77.9 µg/mL)	183 µM (≈ 77.9 µg/mL)	23 µM (≈ 9.79 µg/mL)	45.8 µM (≈ 19.5 µg/mL)	735 µM (≈ 313 µg/mL)	706.6 ppm	–
CC1=CCC[C@H]2[C@](C)(CC3=CC(=O)C=C(NCC(=O)O)C3=O)[C@@H](C)CC[C@]12C	19.9 µM	46.7 µM	17.8 µM	15.6 µM	5.84 µM	183 µM	101 µM (≈ 39 µg/mL)	811 µM (≈ 313 µg/mL)	407 µM (≈ 157 µg/mL)	101 µM (≈ 39 µg/mL)	407 µM (≈ 157 µg/mL)	407 µM (≈ 157 µg/mL)	101 µM (≈ 39 µg/mL)	811 µM (≈ 313 µg/mL)	407 µM (≈ 157 µg/mL)	407 µM (≈ 157 µg/mL)	12.6 µM (≈ 4.86 µg/mL)	100 µM (≈ 38.7 µg/mL)	404 µM (≈ 156 µg/mL)	487.1 ppm	–
CC(C)(C)C1=CC(=O)C(N2CCC[C@H]2C(=O)O)=CC1=O	44.9 µM	186 µM	87.3 µM	49.2 µM	67.2 µM	> 200 µM	567 µM (≈ 157 µg/mL)	2260 µM (≈ 626 µg/mL)	1130 µM (≈ 313 µg/mL)	567 µM (≈ 157 µg/mL)	2260 µM (≈ 626 µg/mL)	2260 µM (≈ 626 µg/mL)	567 µM (≈ 157 µg/mL)	2260 µM (≈ 626 µg/mL)	2260 µM (≈ 626 µg/mL)	2260 µM (≈ 626 µg/mL)	567 µM (≈ 157 µg/mL)	567 µM (≈ 157 µg/mL)	2260 µM (≈ 626 µg/mL)	883.4 ppm	–
CC(C)[C@@H](NC1=CC(=O)C=C(C(C)(C)C)C1=O)C(=O)O	96.5 µM	154 µM	24.6 µM	57.8 µM	133 µM	> 200 µM	1120 µM (≈ 313 µg/mL)	4480 µM (≈ 1250 µg/mL)	2240 µM (≈ 626 µg/mL)	1120 µM (≈ 313 µg/mL)	2240 µM (≈ 626 µg/mL)	2240 µM (≈ 626 µg/mL)	1120 µM (≈ 313 µg/mL)	4480 µM (≈ 1250 µg/mL)	4480 µM (≈ 1250 µg/mL)	2240 µM (≈ 626 µg/mL)	563 µM (≈ 157 µg/mL)	563 µM (≈ 157 µg/mL)	2240 µM (≈ 626 µg/mL)	574.9 ppm	–
CC1=CCC[C@H]2[C@](C)(CC3=CC(=O)C=CC3=O)[C@@H](C)CC[C@]12C [AVARONE]	18.1 µM	30 µM	40.3 µM	17.1 µM	16.7 µM	> 200 µM	40.1 µM (≈ 12.5 µg/mL)	20 µM (≈ 6.26 µg/mL)	80.1 µM (≈ 25 µg/mL)	2000 µM (≈ 625 µg/mL)	20 µM (≈ 6.26 µg/mL)	20 µM (≈ 6.26 µg/mL)	441 µM (≈ 138 µg/mL)	27.6 µM (≈ 8.61 µg/mL)	55.1 µM (≈ 17.2 µg/mL)	13.8 µM (≈ 4.31 µg/mL)	–	–	–	170 ppm	MIC (Candida albicans): inactive; MIC (Saccharomyces cerevisiae): inactive; MIC (Aspergillus brasiliensis): inactive
CC1=CCC[C@H]2[C@](C)(CC3=CC(=O)C=C(N[C@@H](Cc4ccccc4)C(=O)O)C3=O)[C@@H](C)CC[C@]12C	14.6 µM	40.1 µM	17.3 µM	20.5 µM	16.6 µM	> 200 µM	10.3 µM (≈ 4.91 µg/mL)	331 µM (≈ 157 µg/mL)	20.6 µM (≈ 9.81 µg/mL)	10.3 µM (≈ 4.91 µg/mL)	82.1 µM (≈ 39.1 µg/mL)	82.1 µM (≈ 39.1 µg/mL)	10.3 µM (≈ 4.91 µg/mL)	82.1 µM (≈ 39.1 µg/mL)	20.6 µM (≈ 9.81 µg/mL)	20.6 µM (≈ 9.81 µg/mL)	164 µM (≈ 78.1 µg/mL)	10.3 µM (≈ 4.91 µg/mL)	1320 µM (≈ 626 µg/mL)	96.7 ppm	–
CC(C)(C)C1=CC(=O)C=CC1=O	44.1 µM	47 µM	41.6 µM	15.5 µM	56.8 µM	> 200 µM	238 µM (≈ 39 µg/mL)	475 µM (≈ 78 µg/mL)	238 µM (≈ 39 µg/mL)	238 µM (≈ 39 µg/mL)	475 µM (≈ 78 µg/mL)	475 µM (≈ 78 µg/mL)	238 µM (≈ 39 µg/mL)	475 µM (≈ 78 µg/mL)	475 µM (≈ 78 µg/mL)	475 µM (≈ 78 µg/mL)	122 µM (≈ 20 µg/mL)	238 µM (≈ 39 µg/mL)	122 µM (≈ 20 µg/mL)	27.4 ppm	–
